Results of several laboratories.
Protocols differ between the studies behind these lines. pEC50, pIC50: −log10 of the molar value.

Cl.O[C@]12C=C(c3nccc4c3[nH]c3ccccc34)[C@@H]3CCN(CCCC/C=C\CC1)C[C@@]31C[C@@H]3/C=C\CCCCN3[C@H]12 has an IC50 of 0.38 µg/mL (KB; cell growth or viability, neutral red; 48 h).
With CC1=CC(=O)c2c(O)cccc2C1=O the pIC50 was 5.52 (NCI-H226; cell growth or viability, SRB).
For COC(=O)[C@H]1O[C@@H](O[C@H]2CC[C@]3(C)[C@H]4CC=C5[C@@H]6CC(C)(C)CC[C@]6(C(=O)O[C@@H]6O[C@H](CO)[C@@H](O)[C@H](O)[C@H]6O)CC[C@@]5(C)[C@]4(C)CC[C@H]3C2(C)C)[C@H](O)[C@@H](O)[C@@H]1O[C@@H]1O[C@@H](CO)[C@H](O)[C@H]1O, the pIC50 was < 4.52 (human Neutrophil; elastase release, inhibitor).
COc1ccc2[nH]cc(CCNc3nccc(Nc4cccc5c4ccn5C)n3)c2c1 has a pIC50 of 8.10 (U-937; cell growth or viability, fluorescence; 72 h).
With COc1cc2[nH]c(C)c(-c3ccc(N(C)C)cc3)c(=O)c2cc1Cl the pEC50 was < 4.53 (J774; cell growth or viability).
The pIC50 of CCCCOC(=O)[C@H]1O[C@@H](O[C@H]2CC[C@]3(C)[C@H]4CC=C5[C@@H]6CC(C)(C)CC[C@]6(C(=O)O[C@@H]6O[C@H](CO)[C@@H](O)[C@H](O)[C@H]6O)CC[C@@]5(C)[C@]4(C)CC[C@H]3C2(C)C)[C@H](O[C@@H]2OC[C@@H](O)[C@H](O)[C@H]2O)[C@@H](O)[C@@H]1O is reported as < 4.52 (human Neutrophil; elastase release, inhibitor).
With N.N.[Cl][Pt][Cl] the pIC50 was 5.95 (Hs 683; cell growth or viability, MTT).
For COc1cccc2c1C(=O)c1c(O)c3c(c(O)c1C2=O)C[C@@](O)(C(=O)CO)C[C@@H]3O[C@H]1C[C@H](N)[C@H](O)[C@H](C)O1, the IC50 was 1.4 µg/mL (KB; cell growth or viability; 48 h).
O=C(O)c1cnn(-c2ccccc2)c1OCCCc1c[nH]c2ccccc12 gave an inhibition of < 50% (HFF; cell growth or viability; 200 µM, 96 h).
The IC50 of Cc1c2ccncc2c(C)c2c1[nH]c1ccccc12 is reported as 0.22 µg/mL (KB; cell growth or viability, MTT; 72 h).
